ERb SRC1 inh: blocks coactivator binding to human estrogen receptor beta | Q92731 | TR-FRET ER-beta LBD / SRC1-Cy5 peptide binding; receptor agonist-loaded with 1 µM estradiol | inhibition, % at 25.6 µM | 86,000 compounds, 1.3% hits;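 active means compounds whose percent inhibition of the receptor-coactivator binding signal exceeds about 50% in the single-dose screen, limit read from the data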;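 further: 0% = receptor plus peptide wells without compound and 100% = peptide-only wells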
ERa SRC1 inh: ER-alpha (human) coactivator binding inhibition; inhibition, % at 25.6 µM; AID 629; 86,000 compounds, 1.7% hits; TR-FRET ER-alpha LBD / SRC-1 peptide, estradiol-bound; in the data active means inhibition above about 50%;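 further: 0% = receptor plus peptide control and 100% = peptide only without receptor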
sEH activator: activators of human soluble epoxide hydrolase; 91,000 compounds, 0.04% hits; activation, % at 2 µM; AID 717; purified human sEH enzymatic activity, activator screen; P34913; in the data active means activation above about 37%
Target sequence (P34913 whole entry, looked up): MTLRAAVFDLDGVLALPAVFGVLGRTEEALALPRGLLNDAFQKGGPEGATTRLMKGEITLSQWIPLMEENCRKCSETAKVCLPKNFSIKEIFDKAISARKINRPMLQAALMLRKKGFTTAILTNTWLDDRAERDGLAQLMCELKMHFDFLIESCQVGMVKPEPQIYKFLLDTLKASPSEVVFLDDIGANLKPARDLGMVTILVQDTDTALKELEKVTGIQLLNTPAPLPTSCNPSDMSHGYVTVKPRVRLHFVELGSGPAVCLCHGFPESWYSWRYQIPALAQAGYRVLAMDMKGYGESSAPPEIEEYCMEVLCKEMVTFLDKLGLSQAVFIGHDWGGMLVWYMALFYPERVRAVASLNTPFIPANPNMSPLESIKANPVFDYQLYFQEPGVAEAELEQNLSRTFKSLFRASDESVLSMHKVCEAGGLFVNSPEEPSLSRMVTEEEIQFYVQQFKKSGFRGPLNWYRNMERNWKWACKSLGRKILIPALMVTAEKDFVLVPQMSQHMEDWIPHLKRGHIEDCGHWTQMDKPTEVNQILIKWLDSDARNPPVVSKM
sEH inhibitor: blocks human soluble epoxide hydrolase activity | recombinant human sEH enzymatic activity assay | inhibition, % at 2 µM | 91,000 compounds, 0.34% hits | AID 707; in the data active means inhibition above about 80%
Rev-RRE block: inhibitors of HIV-1 Rev-RRE RNA interaction; Rev peptide-RRE RNA binding, FRET; P05866; 97,000 compounds, 0.79% hits; inhibition, % at 8 µM;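 active means inhibition above the screen-wide mean plus 3 SD, cut at about 35% in these data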;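 further: 0% = median DMSO wells and 100% = median Neomycin B control wells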
Target sequence (P05866 whole entry, looked up): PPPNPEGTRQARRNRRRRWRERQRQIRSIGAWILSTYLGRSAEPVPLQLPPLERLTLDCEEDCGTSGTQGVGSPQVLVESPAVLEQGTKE
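Assay system: Labelled RRE RNA duplex and labelled Rev peptide | Times: 5 min preincubation and 15 min binding, 25 °C | Detection: FRET, ex 480 nm, em 540 and 671 nm | Evaluation: % inhibition of FRET ratio versus controls | Benchmarks: DMSO wells as 0% and neomycin B wells as 100% inhibition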
ERa coact pot: ER-alpha (human) coactivator binding potentiation. AID 639. coactivator binding (% of control), % at 25.6 µM. TR-FRET ERalpha-LBD/SRC-Cy5 coactivator binding, 2 h; 100 = basal binding, no effect. 86,000 compounds, 1.3% hits; in the data active means activity above about 200%;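 further: binding measured in presence of low estradiol as agonist stimulus; 0% = peptide alone without receptor and 100% = receptor with peptide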
Numbers without * were called inactive; · = no result shown; [ ] = dose if it differs, or a comment. Rows were chosen to be rich in hits. Some 3.5% of all compounds tested hit in one or more screens of this group.

SMILES | ERb SRC1 inh | ERa SRC1 inh | sEH activator | sEH inhibitor | Rev-RRE block | ERa coact pot
CS(=O)(=O)c1sc2nc(-c3cccs3)cc(-c3ccccc3)c2c1N | 19.6 | 15.3 | 1.7 | -3.0 | 36.0* | 69.1
O=C(OCC(=O)N1CCN(C(=O)c2ccco2)CC1)c1cc(-c2ccc(F)cc2)nc2ccccc12 | 1.1 | -4.2 | -5.8 | 7.4 | 0.9 | 97.0
CCC(=O)Nc1c(C#N)c2nc3ccccc3nc2n1C1CCCCC1 | 34.2 | 65.4*[fluorescence artefact?] | -3.4 | 8.3 | 5.1 | 100.5
O=C(Cn1ncc2c(=O)oc3ccccc3c21)Nc1nc2ccccc2s1 | -4.5 | 5.8 | 9.8 | -9.9 | 8.0 | 428.8*
COc1ccc(C(=O)N2CCC(C(=O)Nc3ccccc3OC)CC2)cc1 | -15.2 | -14.4 | 0.9 | -1.7 | 2.8 | 222.7*[fluorescence artefact?]
COc1ccccc1CNC(=O)c1nn(-c2ccc(C)cc2)c(=O)c2c1c1ccccc1n2C | 0.1 | -1.5 | 9.0 | -7.5 | 0.5 | 112.1
COc1ccc(-c2cc(CNC(=O)CCl)on2)cc1 | · | · | -4.4 | 4.5 | 6.0 | ·
N#Cc1cc2cc3c(cc2nc1SCC(=O)OC1CCCCC1)OCO3 | 42.6 | 32.4 | -3.1 | 0.6 | 5.2 | 231.0*[fluorescence artefact?]
Cc1ccc(N=Cc2cc(C)n(C3CCCC3)c2C)cc1 | -11.5 | -6.6 | -4.8 | 4.3 | 6.4 | 92.2
COc1cc(-c2nnc(COc3ccc(Cl)cc3C)o2)cc(OC)c1OC | 25.8 | 29.1 | 12.5 | -10.9 | 8.7 | 177.1
COc1ccc(-c2nnc(SCC(=O)NCc3ccco3)o2)cc1 | 20.3 | 22.2 | -9.3 | 9.0 | 1.9 | 68.8
CCOC(=O)C(NC(=O)OC(C)C)(Nc1nccs1)C(F)(F)F (configuration not stated) | -2.5 | 1.0 | -3.6 | 2.0 | 5.7 | 127.6
O=C(Nc1ccc(S(=O)(=O)N2CCc3ccccc3C2)cc1)C1CCCO1 (configuration not stated) | 11.2 | 6.7 | 0.2 | -0.2 | 8.0 | 114.1
Cc1cc2n(n1)SC(Nc1ccc(F)c(Cl)c1)N2 (configuration not stated) | -3.8 | -8.2 | -4.2 | 4.8 | 4.5 | 94.3
CCOC(=O)c1c(C)[nH]c(C(=O)CSc2nnnn2-c2ccccc2)c1C | 57.8*[fluorescence artefact?] | 57.7*[fluorescence artefact?] | · | · | · | 205.5*[fluorescence artefact?]
CCSc1nnc([C@H](Cc2ccccc2)NC(=O)OC(C)(C)C)o1 | -10.4 | -2.5 | -2.1 | 1.2 | 2.4 | 109.6
C=CCSC1=N/C(=C\C=C\c2ccco2)C(=O)S1 | 63.8* | 78.3* | 8.2 | -3.9 | 22.4 | 62.8
O=C1NC(=S)N/C1=C/c1ccc(-c2c(Br)cc([N+](=O)[O-])cc2Br)o1 | · | · | 7.3 | -4.3 | 38.0* | ·
COc1cccc(CN2CCNC(=O)C2CC(=O)O)c1OC (configuration not stated) | 1.4 | -3.6 | · | · | 14.5 | 115.5
Nc1c(N2CCCC2)cc(Cl)c2nonc12 | 18.7 | 2.1 | 0.2 | 3.3 | 40.5* | 85.3
Cc1cccc(-n2c(O)c(C=Nc3ccc4c(c3)OCO4)c3ccccc3c2=O)n1 | 25.6 | 70.9*[fluorescence artefact?] | · | · | · | 49.5
O=c1cc(CN2CCN(Cc3ccccc3)CC2)c2cc(Cl)ccc2o1 | 60.0*[fluorescence artefact?] | 6.9 | 1.6 | 0.1 | 6.0 | 84.9
O=C(Nc1ccccc1C(=O)O)c1ccccc1 | 50.6* | 39.5 | -19.6 | 17.1 | -6.2 | 79.7
COc1ccc(OCC(=O)N2CCN(C(=O)c3ccco3)CC2)cc1 | 5.4 | -7.0 | 40.7* | -36.8 | 0.0 | 111.1
CCOC(=O)C1=C(C)S/C(=C\N(C)C)C1=O | 73.3*[fluorescence artefact?] | 53.9* | -7.8 | 8.3 | 5.6 | 34.3
SMILES | ERb SRC1 inh | ERa SRC1 inh | sEH activator | sEH inhibitor | Rev-RRE block | ERa coact pot
Cc1ccc(CSCC(Nc2ccc(C(=O)O)cc2[N+](=O)[O-])C(=O)O)cc1 (configuration not stated) | -2.6 | -0.9 | 15.5 | -18.8 | 5.3 | 99.8
COc1cccc2cc(C(=O)N3CCC(C)CC3)c(=O)oc12 | -1.0 | -4.9 | -5.4 | 4.6 | 8.3 | 102.3
CC(C)COCC1CC2(CC(C)C(=O)CC2=O)C(=O)O1 (configuration not stated) | 4.5 | -7.0 | -4.8 | 4.9 | 1.3 | 97.2
CN1CCN(Cc2c(O)ccc3occ(C(=O)c4ccccc4)c23)CC1 | -3.1 | -4.0 | 0.8 | -2.8 | -2.4 | 110.1
CC(C)(C)OC(=O)N1CCN(c2ccc(NC(=O)Cn3nnc(-c4ccccc4)n3)cc2)CC1 | 50.5* | 30.9 | -72.9 | 74.0 | 1.6 | 43.9
COc1ccc(C(=O)NC(=O)Nc2cc(C)ccn2)cc1 | -20.5 | 16.6 | 7.8 | -8.2 | 4.4 | 210.0*
CC(=O)COc1cc(C)cc2oc(=O)c(C)c(C)c12 | -12.8 | 2.2 | 10.8 | -12.9 | 3.0 | 90.1
Cc1cccc(NC(=S)N2CCC(c3nc4ccccc4o3)CC2)c1C | · | · | -0.5 | 3.6 | 0.2 | ·
Cc1cc(C2C(C#N)=C(N)Oc3n[nH]c(C)c32)c(C)s1 (configuration not stated) | -21.4 | -13.0 | -9.7 | 11.2 | 3.0 | 104.7
O=C(NCCN1CCCC1)c1ccc(Cn2c(=S)[nH]c3cc4c(cc3c2=O)OCO4)cc1 | 45.1 | 70.1*[fluorescence artefact?] | -1.2 | 0.0 | -6.9 | 144.6
CCOC(=O)Cc1csc(NC(=O)c2sc3nc4ccc(C)cc4cc3c2N)n1 | · | · | -4.5 | 6.7 | 80.6*[fluorescence artefact?] | ·
COc1ccc(CNC(=O)C2CCC(CNS(=O)(=O)c3cccc4nsnc34)CC2)cc1 (configuration not stated) | 2.0 | -5.1 | -95.3 | 95.2* | 5.1 | 117.0
Fc1ccc(Cn2cnc3ccccc32)cc1 | -11.2 | 4.4 | 0.6 | -2.4 | 0.3 | 97.3
O=C(Nc1cccc2cccc(NC(=O)c3ccco3)c12)c1ccco1 | 51.5* | 22.2 | 0.6 | 3.2 | 0.7 | 61.6
Oc1ccc2ccccc2c1C=Nc1ccc(N2CCOCC2)cc1 | 9.7 | 13.3 | 3.4 | -5.8 | 71.8*[fluorescence artefact?] | 90.2
Cc1cc2cc3c(cc2nc1SCC(=O)OC(C)C)OCO3 | · | · | -5.3 | 6.1 | -4.7 | ·
COc1ccc(C(=O)CSc2nnc(C3CCCCC3)n2N)c(OC)c1 | 18.4 | 68.2* | · | · | · | 63.6
COc1ccc(NS(=O)(=O)c2cc([N+](=O)[O-])ccc2N/N=C\c2c(C)[nH]c3ccccc23)cc1 | · | · | 3.6 | -2.8 | 44.2* | ·
CS(=O)(=O)N(CC(=O)Nc1cccc(Cl)c1)c1ccccc1Cl | -9.0 | -0.5 | -9.1 | 7.9 | 7.4 | 95.4
O=C1CCCC(O)=C1C(C#Cc1ccccc1)C1=C(O)CCCC1=O | 52.1*[fluorescence artefact?] | 33.6 | · | · | · | 24.1
Cc1ccc(NNS(=O)(=O)c2ccc(C)cc2)cc1 | · | · | 2.4 | -5.0 | 2.2 | ·
Cc1ccccc1-c1nc(CN2CCC(C(=O)NCCC3=CCCCC3)CC2)c(C)o1 | -2.2 | -2.5 | -93.2 | 93.4* | 5.0 | 112.6
Cn1c(SCC(=O)Nc2cccc(F)c2)nnc1-c1cc2ccccc2o1 | 0.1 | -31.7 | -1.1 | 1.2 | 1.0 | 688.1*[fluorescence artefact?]
CCc1ccc(Nc2nc(N)nc(CSc3nnnn3-c3ccccc3)n2)cc1 | 41.3 | 40.7 | -4.3 | 8.3 | -5.8 | 312.1*

Bioassay records: PubChem BioAssay, several laboratories
